Data: ChEMBL document CHEMBL1135567, “Synthesis and structure-activity relationships of an orally available and long-acting analgesic peptide, N(alpha)-amidino-Tyr-D-Arg-Phe-MebetaAla-OH (ADAMB)” (J Med Chem, 2002)

How the values were obtained:
Mus musculus [1] = assay: (§1) In vivo antinociceptive activity expressed as ED50 administered perorally for tail pressure test; conditions: po
[2] = Ratio of ED50 value administered subcutaneously to that of perorally.; type: functional
Outline: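 Mouse tail pressure test ED50 values obtained after sc and po dosing by Litchfield–Wilcoxon at peak activity. The sc ED50 divided by the po ED50 is expressed as a percentage.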

Mus musculus [3] = assay: as §1; conditions: po; remark: listed apart in the source
Mus musculus [4] = assay: In vivo antinociceptive activity expressed as ED50 administered perorally for tail pressure test in mice; conditions: po

## CN1CC[C@]23c4c5ccc(O)c4O[C@H]2[C@@H](O)C=C[C@H]3[C@H]1C5 [MORPHINE]
Mus musculus [1]
  ED50: 15 mg/kg
[2]
  Ratio: 15
Mus musculus [3]
  ED50: 1.7 mg/kg
Mus musculus [4]
  ED50: 3.3 mg/kg
